Data set [1] in a line: Metabolic stability in CD1 mouse liver microsomes assessed as intrinsic clearance measured upto 60 mins by LC-MS/MS analysis. The format is ADME. The settings on record: read-out: CLH. The essentials: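 CD1 mouse liver microsomes at 0.25 mg/mL, compound at 0.5 µM, pH 7.4, 37 °C, started with NADPH. Sampled at 0, 5, 10, 20, 30 and 60 min and quenched with acetonitrile:methanol containing tolbutamide. Measured by LC-MS/MS; CLint (k × 1000/0.25, µL/min/mg) derived by non-linear regression of % remaining over time.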

Data set [2] is described as follows: Selectivity index, ratio of CC50 for cytotoxicity against human MRC5 cells to EC50 for Trypanosoma cruzi Tulahuen CL2 amastigotes expressing beta galactosidase infected in human MRC5 cells. The format is toxicity, cell-based. The following applies: read-out: Selectivity Index. The procedure, abridged: (§1)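 T. cruzi Tulahuen CL2 β-galactosidase strain grown in MRC-5 cells (MEM, 5% heat-inactivated FCS, 37 °C, 5% CO2). MRC-5 cells (4 x 10^3/well) plus parasites (4 x 10^4/well) exposed 7 days to 4-fold dilutions from 64 µM down; final DMSO <1%. CPRG with Nonidet added, absorbance at 540 nm after 4 h. IC50 calculated against untreated-infected (100%) and non-infected (0%) controls. SI = MRC-5 CC50/IC50.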

Data set [3] has as its system Trypanosoma cruzi. Briefly: Antitrypanosomal activity against Trypanosoma cruzi Tulahuen CL2 amastigotes expressing beta galactosidase infected in human MRC5 cells assessed as reduction in parasite burden using chlorophenol red beta-D-galactopyranoside as substrate and measured after 7 days by spectrophotometric analysis. The following applies: Tulahuen CL2, MRC5, 168 h. The format is functional, organism-based. The essentials:
as §1

Data set [4] can be described thus: Drug metabolism in S9 cells assessed as turnover. The settings on record: mouse.
In data set [5] the test system is Trypanosoma cruzi. Briefly: Antitrypanosomal activity against intracellular Trypanosoma cruzi amastigote infected primary peritoneal mouse macrophages assessed as reduction in amastigote population. The format is functional. More on the design: concentration or dose not given beside the values. The procedure, abridged:
(§2)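 High-content imaging of primary mouse macrophages infected with T. cruzi. Counts both amastigotes per cell and percentage of infected cells. 96 h exposure, with maximal activity scored at 10 µM. IC50 and IC90 against intracellular amastigotes taken from the same 96 h incubation.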

Data set [6] has as its system Trypanosoma cruzi. Description: Antitrypanosomal activity against intracellular Trypanosoma cruzi amastigote infected primary peritoneal mouse macrophages assessed as reduction in infection rate. The format is functional. The procedure, abridged: as §2
For data set [7], the system named is Trypanosoma cruzi. Description: Antitrypanosomal activity against intracellular Trypanosoma cruzi amastigote infected primary peritoneal mouse macrophages assessed as reduction in amastigote population measured after 96 hrs. The format is functional, organism-based. The settings on record: for IC50: 96 h; for IC90: time 96 hrs. The essentials: as §2
A short description of data set [8]: Kinetic solubility of the compound at pH 2 PBS buffer measured after 24 hrs shaken by LC-MS/MS analysis. The format is physicochemical. The settings on record: read-out: Kinetic_solubility. The essentials:
(§3)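 Compounds from 10 mM DMSO stocks diluted in PBS pH 7.4 or pH 2.0 to 250 µM final, 2.5% DMSO, in duplicate. Shaken 24 ± 1 h at 200 rpm, room temperature, then centrifuged to remove precipitate. Supernatant quantified by LC-MS/MS against per-compound calibration at 1–50 µM.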

A short description of data set [9]: Kinetic solubility of the compound at pH 7.4 PBS buffer measured after 24 hrs shaken by LC-MS/MS analysis. The format is physicochemical. The settings on record: read-out: Kinetic_solubility. The procedure, abridged: as §3
Data set [10] can be described thus: Passive permeability of the compound at 10 uM at pH 6.5 to 7.4 donor portion/acceptor portion by PAPMA assay. The format is ADME. The following applies: not told, read-out: permeability. The procedure, abridged: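 PAMPA on pre-coated membranes. Donor holds 10 µM compound in PBS pH 6.5; acceptor holds PBS pH 7.4. Incubated 5 h at 37 °C. Donor, acceptor and initial donor samples quenched and quantified by LC-MS/MS to calculate effective permeability (Pe). Run in triplicate.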

Data set [11] is described as follows: Cytotoxicity against mouse 3T3 cells assessed as reduction in cell viability measured after 24 hrs by colorimetric assay. The format is toxicity, cell-based. The settings on record: NIH3T3 cells.
Data set [12] in a line: Cytotoxicity against human MRC5 cells assessed as reduction in cell viability measured after 24 hrs by colorimetric assay. The format is toxicity, cell-based.
A short description of data set [13]: Cytotoxicity against primary peritoneal mouse macrophages assessed as reduction in cell viability measured after 24 hrs by colorimetric assay. The format is toxicity, cell-based, Peritoneal macrophage.
Data set [14] is described as follows: Cytotoxicity against rat L6 cells assessed as reduction in cell viability measured after 24 hrs by colorimetric assay. The format is toxicity, cell-based.
A short description of data set [15]: Cytotoxicity against human HepG2 cells assessed as reduction in cell viability measured after 24 hrs by colorimetric assay. The format is toxicity, cell-based.
In data set [16] the test system is Trypanosoma cruzi. Briefly: Antitrypanosomal activity against intracellular Trypanosoma cruzi amastigote infected mouse 3T3 cells assessed as reduction in amastigote population measured after 48 hrs.

Where only a bound is given, the exact number is not on record here.

On to `CCCn1c(NC(=O)c2cccnc2)nc2cc(F)ccc21`, for which the microsomal CLint in data set [1] was determined as 164 µL/min/mg. In [2], the selectivity ratio is above 8. For the same compound, the concentration for half-maximal inhibition (IC50) in data set [3] came to 8200 nM. Further, the metabolised in [4] was 1.91%.

For the compound `N#Cc1ccc2nc(NC(=O)c3cc(C(F)(F)F)n[nH]3)n(CC(F)(F)F)c2c1`, the microsomal CLint in data set [1] is 25 µL/min/mg. Also, the selectivity ratio in [2] is above 42. The figures for the IC50 in [3] and in data set [7] were 1500 nM and 570 nM, respectively. The Activity in data set [5] stood at 99%. In addition, in data set [6], the “inhibition (INH)” value worked out at 97%. In data set [7], the concentration for an effect of 90% (IC90) is 880 nM. The solubility kinetic at 24 h in data set [8] and in data set [9] was below 1 µM throughout. The Papp at 10 µM in [10] is 2 ×10⁻⁶ cm/s. Also, the half-maximal cytotoxic concentration (CC50) at 24 h was above 40000 nM in data set [11]; above 64000 nM in [12]; 25000 nM in data set [13]; 12000 nM in data set [14]; 1800 nM in [15].

With `CCCn1c(NC(=O)c2ccccn2)nc2cc(F)ccc21`, in data set [1], the microsomal CLint is 413 µL/min/mg. The selectivity ratio in [2] was found to be 7. The IC50 in data set [3] amounted to 1100 nM. In data set [4], the metabolised is 66.2%.

Consider `Cn1nc(C(F)(F)F)cc1C(=O)Nc1nc2ccc(C#N)cc2n1CC(F)(F)F`, for which the microsomal CLint in data set [1] was 28 µL/min/mg. The selectivity ratio in data set [2] is 34. Besides, the results for the IC50 in data set [3], in data set [7] and in data set [16] were 230 nM, 190 nM and 990 nM, respectively. Also, in data set [5], the Activity came out at 99%. In addition, the “inhibition (INH)” value in [6] stood at 97%. In data set [7], the IC90 was 360 nM. Moreover, the solubility kinetic at 24 h in data set [8] and in [9] was below 1 µM throughout. For the same compound, the Papp at 10 µM in data set [10] was 2.4 ×10⁻⁶ cm/s. Moreover, the CC50 at 24 h in [11] was above 40000 nM; in data set [12] it was 8000 nM; in data set [13], 1000 nM; in [14], 19000 nM; in data set [15], 1100 nM.

With `N#Cc1ccc2nc(NC(=O)c3ccnc(C(F)(F)F)c3)n(CC(F)(F)F)c2c1`, in data set [1], the microsomal CLint stood at 27 µL/min/mg. The selectivity ratio in data set [2] was above 231. The half-inhibitory concentration (IC50) in data set [3] is 280 nM; in data set [7] it was 140 nM; in [16], 1320 nM. Moreover, the Activity in data set [5] came to 98%. Also, the “inhibition (INH)” value in data set [6] was 91%. Also, in data set [7], the IC90 worked out at 310 nM. The solubility kinetic at 24 h in data set [8] and in [9] was below 1 µM each time. In [10], the Papp at 10 µM was 2.3 ×10⁻⁶ cm/s. Besides, the CC50 at 24 h is above 40000 nM in data set [11]; above 64000 nM in data set [12]; 4000 nM in [13]; 50000 nM in data set [14]; 2400 nM in data set [15].

The values above are taken from ChEMBL document CHEMBL5352453, “Hit-to-lead optimization of a 2-aminobenzimidazole series as new candidates for chagas disease” (Eur J Med Chem, 2023).
